In ChEMBL document CHEMBL4118021, “Studies of TAK1-centered polypharmacology with novel covalent TAK1 inhibitors” (Bioorg Med Chem, 2017):
One block for each compound: values may come before it. The source made the active and inactive calls. The calls are words filed in the database; no cut-off is given here.

Key:
[1] = molecular target: T1, Dual specificity mitogen-activated protein kinase kinase 3 (Homo sapiens) (UniProt P46734); assay: Inhibition of full length human MEK3 (1 to 318 residues) expressed in mammalian expression system assessed as enzyme activity at 1 uM by KINOMEScan assay relative to control; parameters: scale not given: the % may be the effect or the level left
T1 sequence (whole entry): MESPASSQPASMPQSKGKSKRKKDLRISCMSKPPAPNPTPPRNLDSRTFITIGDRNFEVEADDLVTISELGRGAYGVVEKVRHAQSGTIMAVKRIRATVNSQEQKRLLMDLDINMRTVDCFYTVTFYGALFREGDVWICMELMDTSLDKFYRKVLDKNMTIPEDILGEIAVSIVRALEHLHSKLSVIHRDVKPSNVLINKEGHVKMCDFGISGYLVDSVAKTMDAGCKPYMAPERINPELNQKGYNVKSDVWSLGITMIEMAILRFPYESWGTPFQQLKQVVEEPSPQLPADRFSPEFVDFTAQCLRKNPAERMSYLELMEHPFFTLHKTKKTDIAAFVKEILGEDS
Method in brief: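 In vitro ATP-site competition binding assay (KinomeScan) across a panel of 456 kinases. Compound was tested at 1 and 10 μM. The read-out is the binding inhibition score relative to control.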

[2] = molecular target: Y-box-binding protein 3 (Homo sapiens) (UniProt P16989); assay: Binding affinity to YBX3 in human NCI-H23 cells at 1 uM by mass spectrometry based pull down assay; format: cell-based
[3] = molecular target: Far upstream element-binding protein 1 (Homo sapiens) (UniProt Q96AE4); assay: Binding affinity to FUBP1 in human NCI-H23 cells at 1 uM by mass spectrometry based pull down assay; format: cell-based
[4] = molecular target: Calmodulin-2 (Homo sapiens) (UniProt P0DP24); assay: Binding affinity to CALM2 in human NCI-H23 cells at 1 uM by mass spectrometry based pull down assay; format: cell-based
[5] = molecular target: Serine/threonine-protein kinase Chk2 (Homo sapiens) (UniProt O96017); assay: Binding affinity to CHEK2 in human NCI-H23 cells at 1 uM by mass spectrometry based pull down assay; format: cell-based
[6] = molecular target: Spermidine synthase (Homo sapiens) (UniProt P19623); assay: Binding affinity to SRM in human NCI-H23 cells at 1 uM by mass spectrometry based pull down assay; format: cell-based
Sequence of Spermidine synthase (Homo sapiens) (P19623 whole entry): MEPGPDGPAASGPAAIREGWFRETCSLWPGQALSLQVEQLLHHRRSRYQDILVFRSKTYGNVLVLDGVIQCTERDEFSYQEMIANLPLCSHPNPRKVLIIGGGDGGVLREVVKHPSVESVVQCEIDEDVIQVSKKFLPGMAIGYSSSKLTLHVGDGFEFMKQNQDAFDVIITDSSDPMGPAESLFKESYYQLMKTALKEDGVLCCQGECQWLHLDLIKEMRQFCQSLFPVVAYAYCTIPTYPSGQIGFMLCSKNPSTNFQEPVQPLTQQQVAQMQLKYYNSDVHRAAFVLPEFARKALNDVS

[7] = molecular target: Translation initiation factor eIF2B subunit gamma (Homo sapiens) (UniProt Q9NR50); assay: Binding affinity to EIF2B3 in human NCI-H23 cells at 1 uM by mass spectrometry based pull down assay; format: cell-based
[8] = molecular target: Thioredoxin-dependent peroxide reductase, mitochondrial (Homo sapiens) (UniProt P30048); assay: Binding affinity to PRDX3 in human NCI-H23 cells at 1 uM by mass spectrometry based pull down assay; format: cell-based
Sequence of Thioredoxin-dependent peroxide reductase, mitochondrial (Homo sapiens) (P30048 whole entry): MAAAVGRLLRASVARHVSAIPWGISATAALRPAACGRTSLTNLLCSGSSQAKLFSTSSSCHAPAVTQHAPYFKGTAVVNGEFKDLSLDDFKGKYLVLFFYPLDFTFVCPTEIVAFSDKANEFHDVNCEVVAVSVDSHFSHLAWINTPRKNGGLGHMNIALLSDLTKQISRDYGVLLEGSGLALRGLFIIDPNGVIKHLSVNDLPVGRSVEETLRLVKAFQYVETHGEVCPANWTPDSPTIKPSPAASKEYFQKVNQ

[9] = molecular target: Proteasome Macropain subunit MB1 (Homo sapiens) (UniProt P28074); assay: Binding affinity to PSMB5 in human NCI-H23 cells at 1 uM by mass spectrometry based pull down assay; format: cell-based
Sequence of Proteasome Macropain subunit MB1 (Homo sapiens) (P28074 whole entry): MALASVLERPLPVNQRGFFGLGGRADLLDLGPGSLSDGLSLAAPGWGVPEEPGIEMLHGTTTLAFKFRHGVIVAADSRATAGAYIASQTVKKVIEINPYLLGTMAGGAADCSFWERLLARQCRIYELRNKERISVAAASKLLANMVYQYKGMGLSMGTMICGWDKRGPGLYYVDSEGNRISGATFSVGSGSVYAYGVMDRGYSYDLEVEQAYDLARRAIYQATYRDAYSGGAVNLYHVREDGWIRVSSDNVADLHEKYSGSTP

[10] = molecular target: Ribonucleoside-diphosphate reductase large subunit (Homo sapiens) (UniProt P23921); assay: Binding affinity to RRM1 in human NCI-H23 cells at 1 uM by mass spectrometry based pull down assay; format: cell-based
Sequence of Ribonucleoside-diphosphate reductase large subunit (Homo sapiens) (P23921 whole entry, the tested form may be a part): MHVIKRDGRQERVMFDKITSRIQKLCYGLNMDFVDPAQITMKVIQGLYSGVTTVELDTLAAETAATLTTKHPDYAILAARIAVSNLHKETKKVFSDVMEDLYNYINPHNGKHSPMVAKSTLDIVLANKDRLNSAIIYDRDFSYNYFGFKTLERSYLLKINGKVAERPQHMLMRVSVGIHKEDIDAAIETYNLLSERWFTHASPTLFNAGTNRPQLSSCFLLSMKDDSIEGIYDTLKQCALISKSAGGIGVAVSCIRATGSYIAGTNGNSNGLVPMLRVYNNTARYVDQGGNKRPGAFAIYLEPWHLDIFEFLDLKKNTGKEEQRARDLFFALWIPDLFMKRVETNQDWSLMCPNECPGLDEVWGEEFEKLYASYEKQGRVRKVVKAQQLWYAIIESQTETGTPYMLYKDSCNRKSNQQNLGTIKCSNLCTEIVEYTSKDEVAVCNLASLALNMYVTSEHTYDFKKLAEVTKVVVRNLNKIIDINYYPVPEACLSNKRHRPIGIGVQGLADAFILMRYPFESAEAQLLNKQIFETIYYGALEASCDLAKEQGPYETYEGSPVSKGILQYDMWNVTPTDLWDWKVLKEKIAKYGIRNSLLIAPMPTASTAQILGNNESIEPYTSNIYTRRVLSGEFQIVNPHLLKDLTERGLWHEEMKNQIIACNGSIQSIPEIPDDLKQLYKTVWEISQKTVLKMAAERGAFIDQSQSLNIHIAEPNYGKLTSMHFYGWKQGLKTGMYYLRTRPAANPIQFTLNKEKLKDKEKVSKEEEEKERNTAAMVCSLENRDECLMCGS

[11] = molecular target: Transmembrane emp24 domain-containing protein 10 (Homo sapiens) (UniProt P49755); assay: Binding affinity to TMED10 in human NCI-H23 cells at 1 uM by mass spectrometry based pull down assay; format: cell-based
Sequence of Transmembrane emp24 domain-containing protein 10 (Homo sapiens) (P49755 whole entry, the tested form may be a part): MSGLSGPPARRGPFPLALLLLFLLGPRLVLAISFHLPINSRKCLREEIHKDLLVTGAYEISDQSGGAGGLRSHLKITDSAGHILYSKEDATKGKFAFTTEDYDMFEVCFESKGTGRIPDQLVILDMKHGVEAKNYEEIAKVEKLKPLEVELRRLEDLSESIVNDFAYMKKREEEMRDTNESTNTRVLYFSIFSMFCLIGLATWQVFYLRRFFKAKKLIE

[12] = molecular target: Testis-expressed protein 264 (Homo sapiens) (UniProt Q9Y6I9); assay: Binding affinity to TEX264 in human NCI-H23 cells at 1 uM by mass spectrometry based pull down assay; format: cell-based
Sequence of Testis-expressed protein 264 (Homo sapiens) (Q9Y6I9 whole entry): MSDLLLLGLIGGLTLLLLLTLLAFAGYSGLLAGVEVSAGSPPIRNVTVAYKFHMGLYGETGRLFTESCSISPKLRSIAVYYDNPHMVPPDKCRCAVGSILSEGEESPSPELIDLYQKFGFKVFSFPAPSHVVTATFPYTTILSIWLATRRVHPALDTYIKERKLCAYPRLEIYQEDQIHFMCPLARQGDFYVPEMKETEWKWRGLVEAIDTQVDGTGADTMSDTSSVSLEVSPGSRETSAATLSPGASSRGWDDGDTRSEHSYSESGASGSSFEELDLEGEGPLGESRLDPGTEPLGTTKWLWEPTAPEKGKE

[13] = molecular target: Citrate synthase, mitochondrial (Homo sapiens) (UniProt O75390); assay: Binding affinity to CS in human NCI-H358 cells at 1 uM by mass spectrometry based pull down assay; format: cell-based
[14] = molecular target: Heterogeneous nuclear ribonucleoprotein H2 (Homo sapiens) (UniProt P55795); assay: Binding affinity to HNRNPH2 in human NCI-H358 cells at 1 uM by mass spectrometry based pull down assay; format: cell-based
[15] = molecular target: Ras GTPase-activating-like protein IQGAP1 (Homo sapiens) (UniProt P46940); assay: Binding affinity to IQGAP1 in human NCI-H358 cells at 1 uM by mass spectrometry based pull down assay; format: cell-based
[16] = molecular target: Ubiquitin-like modifier-activating enzyme 1 (Homo sapiens) (UniProt P22314); assay: Binding affinity to UBA1 in human NCI-H358 cells at 1 uM by mass spectrometry based pull down assay; format: cell-based
Sequence of Ubiquitin-like modifier-activating enzyme 1 (Homo sapiens) (P22314 whole entry): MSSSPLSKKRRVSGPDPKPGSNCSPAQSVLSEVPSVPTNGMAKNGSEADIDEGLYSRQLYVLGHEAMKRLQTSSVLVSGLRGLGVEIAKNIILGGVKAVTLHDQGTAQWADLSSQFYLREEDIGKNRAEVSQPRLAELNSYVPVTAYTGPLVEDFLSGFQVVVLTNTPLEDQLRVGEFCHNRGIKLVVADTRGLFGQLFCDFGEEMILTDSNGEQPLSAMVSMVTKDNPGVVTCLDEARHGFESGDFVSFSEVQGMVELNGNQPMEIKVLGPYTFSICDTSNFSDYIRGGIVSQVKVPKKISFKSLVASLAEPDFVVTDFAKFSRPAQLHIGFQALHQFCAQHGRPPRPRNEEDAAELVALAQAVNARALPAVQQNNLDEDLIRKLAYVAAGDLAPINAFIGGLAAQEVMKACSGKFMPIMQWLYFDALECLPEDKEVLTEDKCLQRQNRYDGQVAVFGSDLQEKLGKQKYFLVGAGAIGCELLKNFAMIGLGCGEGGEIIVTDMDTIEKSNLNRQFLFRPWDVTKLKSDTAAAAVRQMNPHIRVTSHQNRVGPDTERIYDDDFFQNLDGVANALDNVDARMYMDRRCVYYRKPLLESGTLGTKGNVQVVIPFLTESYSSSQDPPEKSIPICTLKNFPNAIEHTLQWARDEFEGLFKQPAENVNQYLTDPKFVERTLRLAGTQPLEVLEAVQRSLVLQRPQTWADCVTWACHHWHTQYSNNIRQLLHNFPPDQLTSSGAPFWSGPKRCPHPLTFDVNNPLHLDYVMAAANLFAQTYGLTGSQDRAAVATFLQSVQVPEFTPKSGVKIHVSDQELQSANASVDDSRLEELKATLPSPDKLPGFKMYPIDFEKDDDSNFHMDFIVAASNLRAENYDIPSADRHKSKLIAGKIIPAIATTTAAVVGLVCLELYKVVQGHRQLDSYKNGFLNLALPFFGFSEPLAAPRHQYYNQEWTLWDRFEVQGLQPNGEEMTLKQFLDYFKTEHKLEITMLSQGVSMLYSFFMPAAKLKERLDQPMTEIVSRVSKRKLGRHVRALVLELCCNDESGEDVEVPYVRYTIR

[17] = molecular target: UV radiation resistance-associated gene protein (Homo sapiens) (UniProt Q9P2Y5); assay: Binding affinity to UVRAG in human NCI-H358 cells at 1 uM by mass spectrometry based pull down assay; format: cell-based
Sequence of UV radiation resistance-associated gene protein (Homo sapiens) (Q9P2Y5 whole entry): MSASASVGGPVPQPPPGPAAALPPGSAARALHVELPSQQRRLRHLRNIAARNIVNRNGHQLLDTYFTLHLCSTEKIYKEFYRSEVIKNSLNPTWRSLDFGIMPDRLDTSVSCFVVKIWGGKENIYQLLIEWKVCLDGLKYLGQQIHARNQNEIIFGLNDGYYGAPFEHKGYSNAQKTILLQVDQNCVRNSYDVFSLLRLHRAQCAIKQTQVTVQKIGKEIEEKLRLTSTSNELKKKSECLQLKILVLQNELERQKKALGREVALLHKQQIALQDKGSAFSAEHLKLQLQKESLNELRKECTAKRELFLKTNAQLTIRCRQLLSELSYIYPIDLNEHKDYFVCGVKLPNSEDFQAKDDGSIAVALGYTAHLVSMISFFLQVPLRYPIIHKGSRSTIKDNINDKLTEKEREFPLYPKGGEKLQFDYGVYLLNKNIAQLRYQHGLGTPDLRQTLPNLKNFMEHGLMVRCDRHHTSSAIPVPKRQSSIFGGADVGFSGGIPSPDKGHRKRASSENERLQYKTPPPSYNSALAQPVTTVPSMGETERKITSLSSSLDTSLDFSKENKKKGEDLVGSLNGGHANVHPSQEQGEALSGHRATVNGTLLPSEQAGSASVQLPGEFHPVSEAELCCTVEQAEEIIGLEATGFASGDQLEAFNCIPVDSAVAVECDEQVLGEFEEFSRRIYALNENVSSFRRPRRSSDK

[18] = molecular target: Cyclin-G-associated kinase (Homo sapiens) (UniProt O14976); assay: Binding affinity to GAK in human NCI-H358 cells at 1 uM by mass spectrometry based pull down assay; format: cell-based
[19] = molecular target: DNA replication licensing factor MCM6 (Homo sapiens) (UniProt Q14566); assay: Binding affinity to MCM6 in human NCI-H358 cells at 1 uM by mass spectrometry based pull down assay; format: cell-based
[20] = molecular target: T2, Non-receptor tyrosine-protein kinase TNK1 (Homo sapiens) (UniProt Q13470); assay: Binding affinity to TNK1 in human NCI-H358 cells at 1 uM by mass spectrometry based pull down assay; format: cell-based
T2 sequence (whole entry): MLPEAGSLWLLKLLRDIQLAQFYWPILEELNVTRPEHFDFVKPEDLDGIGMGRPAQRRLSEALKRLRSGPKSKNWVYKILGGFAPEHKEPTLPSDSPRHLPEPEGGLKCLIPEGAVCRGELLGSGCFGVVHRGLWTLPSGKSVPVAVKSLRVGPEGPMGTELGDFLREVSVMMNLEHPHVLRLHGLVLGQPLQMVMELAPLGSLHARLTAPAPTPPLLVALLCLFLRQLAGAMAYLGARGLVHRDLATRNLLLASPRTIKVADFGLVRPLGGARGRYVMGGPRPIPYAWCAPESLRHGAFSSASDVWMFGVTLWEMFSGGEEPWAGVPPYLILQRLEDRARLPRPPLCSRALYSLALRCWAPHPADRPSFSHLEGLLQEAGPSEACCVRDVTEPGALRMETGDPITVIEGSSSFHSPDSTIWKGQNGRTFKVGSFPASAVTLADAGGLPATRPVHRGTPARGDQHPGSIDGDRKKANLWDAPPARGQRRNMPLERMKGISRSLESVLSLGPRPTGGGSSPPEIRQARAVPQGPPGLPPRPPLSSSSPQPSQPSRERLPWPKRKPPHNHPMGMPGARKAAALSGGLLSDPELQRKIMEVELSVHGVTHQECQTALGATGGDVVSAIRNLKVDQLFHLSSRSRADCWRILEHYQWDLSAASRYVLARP

[21] = molecular target: MAP kinase-interacting serine/threonine-protein kinase 2 (Homo sapiens) (UniProt Q9HBH9); assay: Binding affinity to MKNK2 in human NCI-H358 cells at 1 uM by mass spectrometry based pull down assay; format: cell-based
Sequence of MAP kinase-interacting serine/threonine-protein kinase 2 (Homo sapiens) (Q9HBH9 whole entry, looked up): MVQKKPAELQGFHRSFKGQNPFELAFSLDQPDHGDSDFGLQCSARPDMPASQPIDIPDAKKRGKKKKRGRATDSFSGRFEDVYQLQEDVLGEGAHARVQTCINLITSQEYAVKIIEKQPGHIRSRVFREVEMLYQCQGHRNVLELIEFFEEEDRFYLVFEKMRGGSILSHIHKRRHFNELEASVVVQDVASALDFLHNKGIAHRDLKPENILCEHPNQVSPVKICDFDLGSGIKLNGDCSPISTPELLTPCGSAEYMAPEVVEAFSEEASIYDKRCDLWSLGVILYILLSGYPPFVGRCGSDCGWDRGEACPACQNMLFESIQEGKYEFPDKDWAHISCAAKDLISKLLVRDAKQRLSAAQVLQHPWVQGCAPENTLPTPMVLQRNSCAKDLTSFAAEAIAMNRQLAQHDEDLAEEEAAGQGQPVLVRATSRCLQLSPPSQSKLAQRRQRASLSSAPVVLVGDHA

[22] = molecular target: Lysine--tRNA ligase (Homo sapiens) (UniProt Q15046); assay: Binding affinity to KARS in human NCI-H358 cells at 1 uM by mass spectrometry based pull down assay; format: cell-based
Sequence of Lysine--tRNA ligase (Homo sapiens) (Q15046 2-597 limits assumed): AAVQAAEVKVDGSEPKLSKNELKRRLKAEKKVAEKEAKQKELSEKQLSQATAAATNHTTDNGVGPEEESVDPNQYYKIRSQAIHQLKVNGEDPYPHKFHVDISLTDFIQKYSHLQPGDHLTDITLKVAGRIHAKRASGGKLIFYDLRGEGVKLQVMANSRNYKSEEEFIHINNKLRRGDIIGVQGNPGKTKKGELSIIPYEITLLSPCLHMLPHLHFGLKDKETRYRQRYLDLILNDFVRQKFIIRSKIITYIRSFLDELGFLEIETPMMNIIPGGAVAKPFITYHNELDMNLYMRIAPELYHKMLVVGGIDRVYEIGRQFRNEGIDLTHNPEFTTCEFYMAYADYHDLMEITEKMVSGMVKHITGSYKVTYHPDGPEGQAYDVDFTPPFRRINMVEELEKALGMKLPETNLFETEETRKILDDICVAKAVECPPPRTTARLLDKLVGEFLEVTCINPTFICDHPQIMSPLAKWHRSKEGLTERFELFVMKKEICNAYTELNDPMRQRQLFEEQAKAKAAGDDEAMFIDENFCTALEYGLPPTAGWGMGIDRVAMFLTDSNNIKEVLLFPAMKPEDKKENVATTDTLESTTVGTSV

Structure (SMILES): COc1cc(O)c2c(c1)/C=C/C[C@H](O)[C@H](O)C(=O)/C=C\C[C@H](C)OC2=O
Activity [1]: 22%

Activity [2]: Active
Activity [3]: Active
Activity [4]: Active
Activity [5]: Active
Activity [6]: Active
Activity [7]: Active
Activity [8]: Active
Activity [9]: Active
Activity [10]: Active
Activity [11]: Active
Activity [12]: Active
Activity [13]: Active
Activity [14]: Active
Activity [15]: Active
Activity [16]: Active
Activity [17]: Active
Activity [18]: Active
Activity [19]: Active
Activity [20]: Active
Activity [21]: Active
Activity [22]: Active
Structure (SMILES): C=CC(=O)Nc1ccccc1Nc1nc(Nc2ccc(N3CCN(CCOCCOCCOCCNC(=O)CCCC[C@@H]4SC[C@@H]5NC(=O)N[C@@H]54)CC3)cc2)ncc1Cl
